We go through 48 sequences from the EternaBench riboswitch data.

The data set concerns MS2 coat protein. The experiment in a line: apparent Kd, MS2 coat protein; higher = weaker binding; RNA-MaP array; FMN 200 µM where present. Summed up:
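Two titrations, one without ligand and one with constant ligand, were run with SNAP-549-labelled MS2 coat protein from 0.7 or 1.5 nM, doubling to 3 µM. The targets were designs transcribed by stalled E. coli RNA polymerase on Illumina sequencing-chip clusters, in 100 mM Tris-HCl pH 7.5, 80 mM KCl, 4 mM MgCl2, BSA, DTT, yeast tRNA and Tween-20. The apparent Kd is the median of filtered per-cluster binding-curve fits, with green signal normalised to red-channel RNA signal and control-cluster median Fmax.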

The mark [1] stands for this setting: designed as: OFF switch for flavin mononucleotide, no ligand.
The mark [2] stands for this setting: ligand present: flavin mononucleotide, designed as: OFF switch for flavin mononucleotide.
Where [3] appears, read: designed as: ON switch for flavin mononucleotide, no ligand.
Where [4] appears, read: ligand present: flavin mononucleotide, designed as: ON switch for flavin mononucleotide.

Turning to “AUGGACGCAGGAUAUACAUGAGGAUCACCCAUGUUAGGGUUAAGAGAAGGAAGGGAGAGUAGAAGGGCGAGAGU”, the “apparent Kd” value reads like this: under setting [1], 118 nM; under setting [2], 89.3 nM.
For “UUAUUAAGUGUGAGGAUAUGCUGGUCCUUGGAUCAGCAGAAGGCACAUGAGGAUCACCCAUGUAAUAUAUUUAU” the same measures were 103 nM and 389 nM.
“GUAGCAUACGGAGGAUAUUCAUAUAAUAAAUAAACAUGAGGAUCACCCAUGUGGCGAAAGCCUUGGGAGAAGGCCGAAUGCUAC”: the “apparent Kd” value came out at 805 nM under setting [3] and 39.8 nM under setting [4].
For “UAUUAAUACAUAUACAUGAGGAUCACCCAUGUCAAAAGACAUGAGGAUAUGGAUCCUAAUUGGAUCCAGAAGGCAUGAAUAAUU”, in that order: 347 nM and 17.6 nM.
As for “UAUAUGUCAGGAUAUUAGUUGUGUUAGAAUUUAUCUUCUGCUGAGAAGGGACAUGAGGAUCACCCAUGUUCCUC”, the “apparent Kd” value reads like this: under setting [1], 14.5 nM; under setting [2], 16 nM.
For “GCUGCAUAGUCAGGAUAUGCAACAUAAUAUACAAAAUAGUAUAUUAUGACAUGAGGAUCACCCAUGUAGAAGGGACUGUGCAGU”, in that order: 19.3 nM and 19.9 nM.
For “AUGCUAUAUGUAGGAUAUUCAAAGAAAGAGAAUGAAGAAGGACAUGAGGAUCACCCAUGUAAAAUGUAGAUAGAUAUCAUACAU”, in that order: 18 nM and 14 nM.
For “AGAAAACGAGGAUAUACGUGCAUAUUCUCGCCCAAUGGGCAACAUGAGGAUCACCCAUGUAGAAGGCGUAAAGA” the same measures were 37.4 nM and 71.7 nM.
Turning to “GUAGCAUACCGAGGAUAUUCAGGGCUUAUAUAAACAUGAGGAUCACCCAUGUGGCGAAAGCCUAGGGAGAAGGCGGAAUGCUAC”, the “apparent Kd” value stood at 14.9 nM under setting [3] and 13.1 nM under setting [4].
With “AAAUAAAGCAGUGUGGUAAGAUCACAUGAGGAUCACCCAUGUAAGGAUAUGACGAGCAAAGCUCGUCAGAAGGUACGUCACUGC”, the “apparent Kd” value stood at 34 nM under setting [1] and 133 nM under setting [2].
For “GUGUAGAUAGGAUAUGCGUGAGUCUAGCGAAGCUAGAUUCUACAUGAGGAUCACCCAUGUAGAAGGGUCUACAC”, in that order: 17.2 nM and 18.5 nM.
For “UUUGCAACAUGAGGAUCACCCAUGUAGGAUAUCGCUAUUGUAAUCAUGAAACAUGAUUACAAUAGCGAGAAGGACAUAUGCAAA”, in that order: 7.54 nM and 10.4 nM.
With “AGAUGGUAUAUAGGAUAUCAUGUGCAAACAUGAGGAUCACCCAUGUAGGAACGUCAGUUCAAUAAUGAGAAGGAUAUACCAUCU”, the “apparent Kd” value under setting [3] was found to be 33.4 nM and the “apparent Kd” value under setting [4] is 11.9 nM.
For “CCUAUGUGAGGAUAUCACUGGUCUUCUUUUAUUUUUUACAGUGAGAAGGCACAUGAGGAUCACCCAUGUCGGUG”, the “apparent Kd” value is 107 nM under setting [1] and 36.4 nM under setting [2].
For “UCGACGAAAGUCGAACGAUGUAGCAGAAGGACAUGAGGAUCACCCAUGUCAGCUGUAACAGCCAUGUAGGAUAUGCUACAUCGA”, in that order: 3.96 nM and 5.54 nM.
For “AGGAGAAAUGUAGGAUAUGGGCAUAUAUAUGGGCAAAGCGCAUAUAUAUGCCCAGAAGGACAUGAGGAUCACCCAUGUUUCCCU”, in that order: 12.5 nM and 13.6 nM.
Turning to “GUAUAUAUUACAUGAGGAUCACCCAUGUCAGAACGGGUAAUCAGAAGGUAUUAUUAGAGAAAGGGUAAGGAUAUGAUUAUAUAC”, the “apparent Kd” value runs as follows: under setting [3], 577 nM; under setting [4], 321 nM.
Regarding “GUUUCACAUGAGGAUCACCCAUGUGAGGAUAUAGAUUUUUUAGUAAUAAUUGUUGGAUUUAGAAGGCGCGUGAU”, the “apparent Kd” value under setting [1] stood at 22 nM and the “apparent Kd” value under setting [2] is 21.5 nM.
For “CGAUGACAAAGUCAUCGAUAACGAACAUGAGGAUCACCCAUGUAGGAUAUGCUACUCAAAGAGUAGCAGAAGGACAUGUGCCUU” the same measures were 34.2 nM and 284 nM.
For “AGCCAAGCAGGAUAUGCCCGGGAUAACAUGAGGAUCACCCAUGUGACCGAUUGAUGUCCUGCAGAAGGGCUUGGGA” the same measures were 15.6 nM and 79.8 nM.
For “AAUUCGUGUCGAGGAUAUAUUAUAUGACAACAAACACAUACAUGAGGAUCACCCAUGUCCCAUGUAUAGAAGGCGAUGUGUGUG”, the “apparent Kd” value worked out at 260 nM under setting [3] and 228 nM under setting [4].
As for “GGAAAACAUGAGGAUCACCCAUGUGAGGAUAUCGAUGUCCAAAAACCCGUGCGGGACUCGAGAAGGCACUUGGA”, the “apparent Kd” value by setting is: under setting [1], 43.1 nM; under setting [2], 57 nM.
For “ACGCAACAUGAGGAUCACCCAUGUGAGGAUAUGUAAAUAGUAAACAAAUAGGAAAUGAACAGAAGGCACACCGG” the same measures were 33.8 nM and 46 nM.
For “GUAGUUGUGUGGUUGAGGAUAGGGCAGGAUAUACAUGAGGAUCACCCAUGUGAAGCGGGAAGGAGGUAGAAGGGCCAACGUCAU”, in that order: 13.7 nM and 10.9 nM.
For “AGCAUGUAAGGAUAUGUAACGCGGCUUUCAUUCGCCGUCCCACAGAAGGUACAUGAGGAUCACCCAUGUGCUCC” the same measures were 38.1 nM and 87.6 nM.
Turning to “CUAUAUUAGUAGAAGGACGGAGAGUAUGUAGUCGUAGGAUAUACAUAAGACAUGAGGAUCACCCAUGUGUGUAUGUUGGGUAUG”, the “apparent Kd” value was found to be 9.66 nM under setting [1] and 8.03 nM under setting [2].
For “UUCAAGUCAGGAUAUCCAUAUUUCUGAUAUAACGGUACUUUGGAGAAGGGACAUGAGGAUCACCCAUGUAAUCU” the same measures were 24.5 nM and 28.3 nM.
For “AAACAUGUCCGAGGAUAUCUGGAAACAUUUCCAAGAGAAGGCGGACAUGAGGAUCACCCAUGUCUCUCCUCAUCAAAUCCAAGU” the same measures were 24.6 nM and 287 nM.
Consider “GAUCCUUCUGUUAGGAUAUGCUUUGGGCUUCCGCUGCAGAAGGAACAUGAGGAUCACCCAUGUCCGAUGCCGUC”, for which the “apparent Kd” value was determined as 74 nM under setting [1] and 89.4 nM under setting [2].
For “UCUUUCGUUGUGAGGAUAUGCCCAAAUAAAAGCGGGCAGAAGGCACAUGAGGAUCACCCAUGUCCUGCGGUUUU” the same measures were 22.8 nM and 288 nM.
As to “CUAGUACAUGAGGAUCACCCAUGUCAGGAUAUUGGAUAUGCCUUGGAAAACAUGUUUACAAGAAGGGACUAUAG”, the “apparent Kd” value reads like this: under setting [1], 19.1 nM; under setting [2], 19.6 nM.
For “AUAUCCGAAGCAGGAUAUCGACGAGGUGUCGAGAUAGAGCGUACUCACAUGAGGAUCACCCAUGUCGAGAAGGGCUAUAGGAUA”, in that order: 22.2 nM and 83.4 nM.
For the sequence “UGUGAGUUGAUCUUAGAUCGGAGUACAUGAGGAUCACCCAUGUAGGAUAUUCAAAGACGCAGAUAGAAGAAGGACAUAGGUUUC”, the “apparent Kd” value was 15.1 nM under setting [1] and 13.8 nM under setting [2].
With “CCCAAACUUGGGUUUAAUGGUUCAUAGGAUAUGCUUGUACAUGAGGAUCACCCAUGUACUAUUGUGCAGAAGGGUGCAUGGCAA”, the “apparent Kd” value is, setting by setting: under setting [3], 39.8 nM; under setting [4], 26.3 nM.
Consider “CCUAGUUGGUAAGGAUAUCCUACACUGUUCUGACCCGUGCAAGCUACAUGAGGAUCACCCAUGUGGGAGAAGGUGCGUCAACGU”, for which the “apparent Kd” value is 12.7 nM under setting [1] and 11.9 nM under setting [2].
Consider “GGGUACAUGGGAGGAUAUCCUCAUGAGACAUGAGGAUCACCCAUGUAUUAUAAGCCGAAAGGCAAGGAGAAGGCCCAUGUACCG”, for which the “apparent Kd” value runs as follows: under setting [3], 30.2 nM; under setting [4], 17 nM.
Turning to “GUCAGCAAAUAAGGAUAUACAACACUGCUUCGGCAGUGUAUUAAGAUCACAUGAGGAUCACCCAUGUAGAAGGUAUAAGCUGAU”, the “apparent Kd” value reads like this: under setting [1], 6.98 nM; under setting [2], 24.5 nM.
With “GUUGCACAAGUUAACAUGAGGAUCACCCAUGUCAAAAGACAUGAGGAUAUGGAGCUGAAGAUUAUCCAGAAGGCAUAAUGCUAA”, the “apparent Kd” value under setting [3] was 460 nM and the “apparent Kd” value under setting [4] came to 158 nM.
For “UUGGACGUCGUAGGAUAUCUAGGAUAUUCCUACAUGAGGAUCACCCAUGUUGACAUGGAAGAAGGACAGAAGGACGAUGUCCAU”, in that order: 14.9 nM and 11 nM.
Regarding “AGUUGGCGAGGAUAUACAUGAGGAUCACCCAUGUGAAAUAGAAUAGUGAGGAAGAAAAGUAGAAGGCGCUGACA”, the “apparent Kd” value under setting [1] is 58.6 nM and the “apparent Kd” value under setting [2] came out at 323 nM.
For “UCAUGAUAUGUAGGAUAUCACAUUUAUUGAUUAAUAUAUGAAUAUAGAAUUUGAGAAGGACAUUUACAUGAGGAUCACCCAUGU” the same measures were 15.8 nM and 16.7 nM.
Take “GCAAAGCCUGACAUGAGGAUCACCCAUGUUAGAUUGUUAUGUCAGGAUAUUGUCUAGCCACUAGACAAGAAGGGAUGCUUUGCU”: the “apparent Kd” value stood at 384 nM under setting [3] and 32.9 nM under setting [4].
Take “CAGAAGUCAGGAUAUGCUGCUCGUCACUUGCGUGAUGAGUAGCAGAAGGGACAUGAGGAUCACCCAUGUAAAGC”: the “apparent Kd” value stood at 53.5 nM under setting [1] and 87.1 nM under setting [2].
In the case of “UGUACUUAUUUUAAUUAUGAUUUACUAGAAGGUAGAUACAUGAGGAUCACCCAUGUUUAGAGUUCUAAGGAUAUAGAUUUUAUC”, the “apparent Kd” value reads like this: under setting [3], 10.3 nM; under setting [4], 10.2 nM.
Take “GAAUGUAAAGAGAAGGGCUACUGGUUGAAACCUGCGGCCUCUGGAACAUGAGGAUCACCCAUGUAGCAGGAUAUCUUUGCGUCA”: the “apparent Kd” value by setting is: under setting [1], 192 nM; under setting [2], 29.5 nM.
For “GGAUAGGACAGAGGAUAUACGUGCUAGAGAUACUAGCAAAAUUACCUCACAUGAGGAUCACCCAUGUAGAAGGCUGUCCUAUCG”, in that order: 5.29 nM and 60.6 nM.
For “CAUAAGAUAGGAUAUACAGGCCCGUCUUUAUAUUGAUCCCGACAUGAGGAUCACCCAUGUAGAAGGAUCAUAUG”, in that order: 13.7 nM and 15.2 nM.
Regarding “UAGUGAUUGCAAGGAUAUGCUAGUUUUUAUUUGUGUUUGAUAACAAACAUGAGGAUCACCCAUGUGCAGAAGGUGCUAGAUAUG”, the “apparent Kd” value under setting [3] was 566 nM and the “apparent Kd” value under setting [4] is 510 nM.
